Source: PubChem BioAssay
Values without a mark were called inactive. The source made the active and inactive calls.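 The calls were made as follows, unless noted: active = growth inhibition above 25% in both replicates, a cutoff set 3 SD above the mean; inconclusive = above 25% in only one replicate; inactive = the rest.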

Assay: OD615 S. cerevisiae growth inhibition, permissive medium, pilot counter-assay, permissive growth control for S. cerevisiae lifespan shortening project (AID 705)
Conditions: OD615, 24 h, at 10 µM, active compounds read high
Outline: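 assay system = Saccharomyces cerevisiae strain carrying genetically modified DeaD replicative-lifespan system | medium = SC raffinose/galactose permissive medium | dosing = 10 µM single dose, 0.25% DMSO | schedule = 24 h compound exposure at 30 °C after 4 h pre-growth | measured by = OD at 615 nm | read-out basis = growth inhibition from lowered OD615 after 24 h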

Question: For `O=S(=O)(Cc1ccccc1)N1CCn2c(nc3ccccc32)C1`, which growth inhibition is on record?
Answer: The growth inhibition was -14.1%.

Question: With `Cc1noc(C(=O)NCc2ccco2)c1Cl` as the compound, how does the growth inhibition read?
Answer: The growth inhibition was -10.3%.

Question: For `Cc1cc(=O)[nH]c(SCc2cc(Cl)ccc2OC(F)F)n1`, which growth inhibition is on record?
Answer: Its growth inhibition is -4.67%.

Question: Which growth inhibition does the source give for `COc1cccc(C2CC(c3ccccc3OC)n3nc(N)nc3N2)c1` (stereo not drawn) here?
Answer: The growth inhibition was -0.495%.

Question: For `O=C1c2ccccc2C(=O)N1CCc1nc2ccccc2c(=O)n1Cc1ccco1`, which growth inhibition is on record?
Answer: The growth inhibition was -8.88%.

Question: With `CCN(CC(=O)NCc1ccc(F)cc1)C(=O)C1CCN(C(=O)Nc2ccccc2)CC1` as the compound, how does the growth inhibition read?
Answer: Its growth inhibition is -2.92%.

Question: Which growth inhibition does the source give for `COCCn1c(SCCN2CCOCC2)nc2c1c(=O)[nH]c(=O)n2C` here?
Answer: The growth inhibition was -0.205%.

Question: For `Cc1ccc(C(=O)NCCn2cc(SCC(=O)Nc3cc(C)on3)c3ccccc32)cc1`, which growth inhibition is on record?
Answer: Its growth inhibition is -3.4%.

Question: Which growth inhibition does the source give for `COC(=O)C1CCCN1C(C(=O)NC1CCCCC1)c1ccc(Cl)cc1` (stereo not drawn) here?
Answer: The growth inhibition was -15.1%.

Question: Which growth inhibition does the source give for `CC(=O)c1ccc(OCCCC(=O)NCC(c2ccco2)N(C)C)cc1` (stereo not drawn) here?
Answer: The growth inhibition was 4.54%.

Question: With `CCOc1ccc(NC2c3ccccc3C(=O)N2c2ccc(Cl)cn2)cc1` (stereo not drawn) as the compound, how does the growth inhibition read?
Answer: Its growth inhibition is -14%.

Question: For `O=C(c1ccco1)N1CCN=C1SCc1cccc(Cl)c1`, which growth inhibition is on record?
Answer: Its growth inhibition is -1.8%.

Question: For `Cc1nn(C(=O)CN2C(=O)c3ccccc3C2=O)c(C)c1Br`, which growth inhibition is on record?
Answer: The growth inhibition was -4.13%.

Question: For `CCOC(=O)CNc1c(N2CCN(c3ccccn3)CC2)c(=O)c1=O`, which growth inhibition is on record?
Answer: The growth inhibition was 2.94%.

Question: With `CCOC(=O)c1[nH]c(=O)[nH]c1CSc1nc(C)cc(C)n1` as the compound, how does the growth inhibition read?
Answer: The growth inhibition was -4.23%.

Question: For `Cc1ccc(NC(=O)CSc2nnc(Cc3cccn3C)n2-c2ccc(F)cc2)c(C)c1`, which growth inhibition is on record?
Answer: Its growth inhibition is 4.68%.

Question: With `COc1ccc(NC(=O)c2ccc3c(c2)n(C)c(=O)n3C)cc1` as the compound, how does the growth inhibition read?
Answer: Its growth inhibition is -9.67%.

Question: With `O=C(O)COc1ccc2c(c1)OCCO2` as the compound, how does the growth inhibition read?
Answer: Its growth inhibition is -7.81%.

Question: For `O=C(Nc1cccc(Br)c1)c1cc2ccccc2o1`, which growth inhibition is on record?
Answer: Its growth inhibition is -5.65%.

Question: With `CC1(C)Cc2ccccc2-c2nc(NCCO)n(-c3ccccc3)c(=O)c21` as the compound, how does the growth inhibition read?
Answer: Its growth inhibition is -7.5%.

Question: Which growth inhibition does the source give for `C=C(C)CSc1nc2c(cc1C#N)CCC2` here?
Answer: Its growth inhibition is 9.43%.

Question: With `CCC1Oc2nc(SC)nnc2-c2ccccc2N1C(=O)c1ccccc1` (stereo not drawn) as the compound, how does the growth inhibition read?
Answer: Its growth inhibition is -2.41%.

Question: Which growth inhibition does the source give for `COC(=O)c1ccccc1NC(=O)CS(=O)(=O)Cc1nc(-c2ccc(C)cc2)oc1C` here?
Answer: Its growth inhibition is -9.1%.

Question: For `O=C1CC(c2ccccc2)C(C(=O)Nc2ccccc2F)N1` (stereo not drawn), which growth inhibition is on record?
Answer: Its growth inhibition is -17.2%.

Question: Which growth inhibition does the source give for `O=C(CCSCCc1ccccn1)Nc1nccs1` here?
Answer: Its growth inhibition is 6.12%.

Question: For `CCN(CCNS(=O)(=O)c1ccc2c(c1)oc(=O)n2C)c1ccccc1`, which growth inhibition is on record?
Answer: Its growth inhibition is -5.19%.

Question: With `O=C(CN(Cc1ccccc1)S(=O)(=O)c1ccccc1)NC1CC1` as the compound, how does the growth inhibition read?
Answer: The growth inhibition was -4.36%.

Question: With `O=C(Nc1cccc(F)c1)c1ccc(S(=O)(=O)N2CCCC2)cc1` as the compound, how does the growth inhibition read?
Answer: The growth inhibition was -3.88%.

Question: For `N#Cc1cccc(NC(=O)CC2CCCCC2)c1`, which growth inhibition is on record?
Answer: Its growth inhibition is -1.48%.

Question: With `O=S(=O)(NC1c2cccc3cccc(c23)C1N1CCNCC1)c1ccccc1` (stereo not drawn) as the compound, how does the growth inhibition read?
Answer: The growth inhibition was -10.4%.

Question: Which growth inhibition does the source give for `CC(C)N(Cc1nc(-c2ccccc2)no1)C(=O)Cc1ccccc1` here?
Answer: Its growth inhibition is -14.4%.

Question: Which growth inhibition does the source give for `COc1cc(NC(=O)c2cc(-c3cccc(O)c3)on2)cc(OC)c1OC` here?
Answer: Its growth inhibition is -13.9%.

Question: Which growth inhibition does the source give for `Cc1cccc(NC(=O)CC2SC(=NC3CCCCC3)NC2=O)c1` (stereo not drawn) here?
Answer: The growth inhibition was -5.5%.

Question: Which growth inhibition does the source give for `CCSc1nnc(Cn2c(=O)sc3ccccc32)n1-c1ccc(OC)cc1` here?
Answer: The growth inhibition was -4.46%.

Question: For `Cn1c(=O)oc2cc(S(=O)(=O)N3CCC(N4CCCCC4)CC3)ccc21`, which growth inhibition is on record?
Answer: Its growth inhibition is -15.8%.

Question: Which growth inhibition does the source give for `CN(C(=O)c1cnc2n(c1=O)CCS2)C1CCCCC1` here?
Answer: Its growth inhibition is -9.04%.

Question: With `COc1cc(OC)c(C2CC(=O)N3CN(C)CSC3=C2C#N)cc1OC` (stereo not drawn) as the compound, how does the growth inhibition read?
Answer: Its growth inhibition is 19.5%.

Question: Which growth inhibition does the source give for `CCn1nnc(NC(=O)c2ccc(C(C)(C)C)cc2)n1` here?
Answer: The growth inhibition was -24.7%.

Question: For `Cc1cc2nsnc2c(S(=O)(=O)NCC(=O)O)c1C`, which growth inhibition is on record?
Answer: The growth inhibition was -7.75%.

Assay: Restrictive medium S. cerevisiae growth inhibition, OD615, pilot screen of yeast lifespan reduction project, restrictive growth control (AID 706;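 active = growth inhibition above a set limit, 3 SD over mean compound inhibition, in both replicates, cut at about 43% in these data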;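 also: modified DeaD lifespan yeast strain shifted to restrictive glucose medium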)
Conditions: OD615, 48 h, at 10 µM, active compounds read high
Outline: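 Buffer or medium: CSMM-D glucose medium. Material: genetically modified Saccharomyces cerevisiae, DeaD replicative lifespan assay strain. Times: 48 h compound exposure at 30 °C. Measured by: optical density at 615 nm.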

Question: For `O=S(=O)(Cc1ccccc1)N1CCn2c(nc3ccccc32)C1`, which growth inhibition is on record?
Answer: The growth inhibition was -0.745%.

Question: For `Cc1noc(C(=O)NCc2ccco2)c1Cl`, which growth inhibition is on record?
Answer: Its growth inhibition is -34.1%.

Question: For `Cc1cc(=O)[nH]c(SCc2cc(Cl)ccc2OC(F)F)n1`, which growth inhibition is on record?
Answer: The growth inhibition was 15.1%.

Question: For `COc1cccc(C2CC(c3ccccc3OC)n3nc(N)nc3N2)c1` (stereo not drawn), which growth inhibition is on record?
Answer: Its growth inhibition is 6.87%.

Question: With `O=C1c2ccccc2C(=O)N1CCc1nc2ccccc2c(=O)n1Cc1ccco1` as the compound, how does the growth inhibition read?
Answer: The growth inhibition was -1.42%.

Question: With `CCN(CC(=O)NCc1ccc(F)cc1)C(=O)C1CCN(C(=O)Nc2ccccc2)CC1` as the compound, how does the growth inhibition read?
Answer: The growth inhibition was -6.36%.

Question: For `COCCn1c(SCCN2CCOCC2)nc2c1c(=O)[nH]c(=O)n2C`, which growth inhibition is on record?
Answer: The growth inhibition was -4.84%.

Question: For `Cc1ccc(C(=O)NCCn2cc(SCC(=O)Nc3cc(C)on3)c3ccccc32)cc1`, which growth inhibition is on record?
Answer: The growth inhibition was 9.18%.

Question: For `COC(=O)C1CCCN1C(C(=O)NC1CCCCC1)c1ccc(Cl)cc1` (stereo not drawn), which growth inhibition is on record?
Answer: Its growth inhibition is -2.47%.

Question: With `CC(=O)c1ccc(OCCCC(=O)NCC(c2ccco2)N(C)C)cc1` (stereo not drawn) as the compound, how does the growth inhibition read?
Answer: Its growth inhibition is -0.015%.

Question: With `CCOc1ccc(NC2c3ccccc3C(=O)N2c2ccc(Cl)cn2)cc1` (stereo not drawn) as the compound, how does the growth inhibition read?
Answer: Its growth inhibition is -15.6%.

Question: For `O=C(c1ccco1)N1CCN=C1SCc1cccc(Cl)c1`, which growth inhibition is on record?
Answer: The growth inhibition was 14%.

Question: For `Cc1nn(C(=O)CN2C(=O)c3ccccc3C2=O)c(C)c1Br`, which growth inhibition is on record?
Answer: The growth inhibition was 3.1%.

Question: With `CCOC(=O)CNc1c(N2CCN(c3ccccn3)CC2)c(=O)c1=O` as the compound, how does the growth inhibition read?
Answer: Its growth inhibition is 13.8%.

Question: Which growth inhibition does the source give for `CCOC(=O)c1[nH]c(=O)[nH]c1CSc1nc(C)cc(C)n1` here?
Answer: Its growth inhibition is 7.25%.

Question: With `Cc1ccc(NC(=O)CSc2nnc(Cc3cccn3C)n2-c2ccc(F)cc2)c(C)c1` as the compound, how does the growth inhibition read?
Answer: Its growth inhibition is 8.61%.

Question: For `COc1ccc(NC(=O)c2ccc3c(c2)n(C)c(=O)n3C)cc1`, which growth inhibition is on record?
Answer: Its growth inhibition is -7.33%.

Question: Which growth inhibition does the source give for `O=C(O)COc1ccc2c(c1)OCCO2` here?
Answer: The growth inhibition was -2.33%.

Question: With `O=C(Nc1cccc(Br)c1)c1cc2ccccc2o1` as the compound, how does the growth inhibition read?
Answer: Its growth inhibition is -7.8%.

Question: Which growth inhibition does the source give for `CC1(C)Cc2ccccc2-c2nc(NCCO)n(-c3ccccc3)c(=O)c21` here?
Answer: Its growth inhibition is -15.2%.

Question: With `C=C(C)CSc1nc2c(cc1C#N)CCC2` as the compound, how does the growth inhibition read?
Answer: The growth inhibition was 21.6%.

Question: Which growth inhibition does the source give for `CCC1Oc2nc(SC)nnc2-c2ccccc2N1C(=O)c1ccccc1` (stereo not drawn) here?
Answer: The growth inhibition was -2.26%.

Question: For `COC(=O)c1ccccc1NC(=O)CS(=O)(=O)Cc1nc(-c2ccc(C)cc2)oc1C`, which growth inhibition is on record?
Answer: The growth inhibition was -21.8%.

Question: For `O=C1CC(c2ccccc2)C(C(=O)Nc2ccccc2F)N1` (stereo not drawn), which growth inhibition is on record?
Answer: Its growth inhibition is 2%.

Question: Which growth inhibition does the source give for `O=C(CCSCCc1ccccn1)Nc1nccs1` here?
Answer: The growth inhibition was 8.44%.

Question: With `CCN(CCNS(=O)(=O)c1ccc2c(c1)oc(=O)n2C)c1ccccc1` as the compound, how does the growth inhibition read?
Answer: The growth inhibition was -5.92%.

Question: With `O=C(CN(Cc1ccccc1)S(=O)(=O)c1ccccc1)NC1CC1` as the compound, how does the growth inhibition read?
Answer: The growth inhibition was 11.6%.

Question: Which growth inhibition does the source give for `O=C(Nc1cccc(F)c1)c1ccc(S(=O)(=O)N2CCCC2)cc1` here?
Answer: Its growth inhibition is 0%.

Question: With `N#Cc1cccc(NC(=O)CC2CCCCC2)c1` as the compound, how does the growth inhibition read?
Answer: The growth inhibition was 11.6%.

Question: For `O=S(=O)(NC1c2cccc3cccc(c23)C1N1CCNCC1)c1ccccc1` (stereo not drawn), which growth inhibition is on record?
Answer: The growth inhibition was -14.2%.

Question: With `CC(C)N(Cc1nc(-c2ccccc2)no1)C(=O)Cc1ccccc1` as the compound, how does the growth inhibition read?
Answer: Its growth inhibition is -16.3%.

Question: With `COc1cc(NC(=O)c2cc(-c3cccc(O)c3)on2)cc(OC)c1OC` as the compound, how does the growth inhibition read?
Answer: Its growth inhibition is 3.45%.

Question: Which growth inhibition does the source give for `Cc1cccc(NC(=O)CC2SC(=NC3CCCCC3)NC2=O)c1` (stereo not drawn) here?
Answer: Its growth inhibition is -21.6%.

Question: For `CCSc1nnc(Cn2c(=O)sc3ccccc32)n1-c1ccc(OC)cc1`, which growth inhibition is on record?
Answer: Its growth inhibition is 30.7%.

Question: For `Cn1c(=O)oc2cc(S(=O)(=O)N3CCC(N4CCCCC4)CC3)ccc21`, which growth inhibition is on record?
Answer: The growth inhibition was -13.1%.

Question: For `CN(C(=O)c1cnc2n(c1=O)CCS2)C1CCCCC1`, which growth inhibition is on record?
Answer: Its growth inhibition is -5.85%.

Question: For `COc1cc(OC)c(C2CC(=O)N3CN(C)CSC3=C2C#N)cc1OC` (stereo not drawn), which growth inhibition is on record?
Answer: The growth inhibition was 60% (active).

Question: Which growth inhibition does the source give for `CCn1nnc(NC(=O)c2ccc(C(C)(C)C)cc2)n1` here?
Answer: Its growth inhibition is -6.88%.

Question: With `Cc1cc2nsnc2c(S(=O)(=O)NCC(=O)O)c1C` as the compound, how does the growth inhibition read?
Answer: The growth inhibition was -1.79%.
